Experimental data taken from ChEMBL document CHEMBL4145559 (ACS Med Chem Lett, 2018).
Values after ≈ are worked out from the molar mass of the structure shown. Active and inactive are the calls of the source. The rule behind the calls is not given here.

What was measured:
[1] = Inhibition of Escherichia coli type 1 signal peptidase using peptide substrate after 30 mins by fluorescence assay
How it was run: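 Purified E. coli SPase was assayed with the internally quenched fluorogenic peptide (Dabcyl)-AGHDAHA↓SET-(EDANS), with cleavage at the arrow separating the EDANS donor from the Dabcyl acceptor. IC50 was taken as the half-maximal inhibitory concentration.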

[2] = test system: Staphylococcus epidermidis; experiment: Antimicrobial activity against Staphylococcus epidermidis RP26A; type: functional
How it was run: (§1)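 MICs determined by the standard CLSI broth microdilution method on intact bacteria (E. coli MG1655; S. epidermidis RP26A).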

Escherichia coli = experiment: Antimicrobial activity against Escherichia coli MG1655 by broth micro dilution method; type: functional, organism-based; settings: K-12 substr. MG1655; how it was run: as §1
Yersinia pestis = experiment: Antimicrobial activity against Yersinia pestis KIM6+; type: functional
HEK293 = experiment: Cytotoxicity against HEK293 cells up to 128 ug/ml after 24 hrs by resazurin dye based fluorescence assay; type: cell-based; settings: human, hek293, 24 h

Structure (SMILES) | IC50 [1] [µg/mL] | MIC [2] [µg/mL] | Activity (Escherichia coli) | MIC (Yersinia pestis) [µg/mL] | Activity (HEK293)
C[C@@H](O)[C@H]1C(=O)N2C(C(=O)O)=CS[C@H]12 | 2.99 (≈ 13.9 µM) | 128 (≈ 595 µM) | inactive | 128 (≈ 595 µM) | 
C[C@@H](O)[C@H]1C(=O)N2C(C(=O)O)=C(SCCNC=N)S[C@H]12 | 1.04 (≈ 3.28 µM) | 8 (≈ 25.2 µM) |  | 16 (≈ 50.4 µM) | Non-Toxic
C[C@@H](O)[C@H]1C(=O)N2C(C(=O)O)=C(S[C@@H]3CN[C@H](C(=O)N(C)C)C3)S[C@H]12 | 1.22 (≈ 3.15 µM) | 32 (≈ 82.6 µM) |  | 64 (≈ 165 µM) | 
C[C@@H](O)[C@H]1C(=O)N2C(C(=O)O)=C(S[C@H]3CCNC3)S[C@H]12 | 0.8 (≈ 2.53 µM) | 8 (≈ 25.3 µM) |  | 8 (≈ 25.3 µM) | 
C[C@@H](O)[C@H]1C(=O)N2C(C(=O)O)=C(S[C@@H]3CC[S+]([O-])C3)S[C@H]12 (stereo not given in full) | 1.16 (≈ 3.32 µM) | 16 (≈ 45.8 µM) |  |  | 
C[C@@H](O)[C@H]1C(=O)N2C(C(=O)O)=C(SCCN(C)C)S[C@H]12 | 3.95 (≈ 12.4 µM) | > 128 |  | > 128 | 
C[C@@H](O)[C@H]1C(=O)N2C(C(=O)O)=C(CCc3ccccn3)S[C@H]12 | 1.31 (≈ 4.09 µM) | 16 (≈ 49.9 µM) |  | 32 (≈ 99.9 µM) | 
C[C@@H](O)[C@H]1C(=O)N2C(C(=O)O)=C(S[C@@H]3CCNC3)S[C@H]12 | 1.75 (≈ 5.53 µM) | 4 (≈ 12.6 µM) |  | 16 (≈ 50.6 µM) | Non-Toxic
C[C@@H](O)[C@H]1C(=O)N2C(C(=O)O)=C(SCCOC(N)=O)S[C@H]12 [Sch-34343] | 0.96 (≈ 2.87 µM) | 4 (≈ 12 µM) |  | 16 (≈ 47.9 µM) | 
C[C@@H](O)[C@H]1C(=O)N2C(C(=O)O)=C(SCCO)S[C@H]12 | 1.49 (≈ 5.11 µM) | 8 (≈ 27.5 µM) |  | 32 (≈ 110 µM) | Non-Toxic
CNCCSC1=C(C(=O)O)N2C(=O)[C@H]([C@@H](C)O)[C@H]2S1 | 6.37 (≈ 20.9 µM) | > 128 |  | > 128 | 
C[C@@H](O)[C@H]1C(=O)N2C(C(=O)O)=C(SCCN)S[C@H]12 | 0.63 (≈ 2.17 µM) | 16 (≈ 55.1 µM) |  | 16 (≈ 55.1 µM) | Non-Toxic
